Source: PubChem BioAssay
GC-B act = human GC-B receptor activators, primary screen, HEK293 GC-B cells, cGMP TR-FRET, EC30 CNP; 0% at EC30 CNP, 100% saturating CNP; 370,000 tested, 0.11% active; AID 1920062, 2024; Atrial natriuretic peptide receptor 2 (Homo sapiens), P20594; activation, % at 10 µM;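 active = activation at 10 µM reaching about 35% in either raw or pattern-adjusted values, limit read from the data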
ARFGAP1 inhibitor = inhibitors of rat ARFGAP1 GAP activity, primary screen, biochemical, fluorescence polarization, GDP tracer; ADP-ribosylation factor GTPase-activating protein 1 (Rattus norvegicus), Q62848; Arfgap1-stimulated ARF1 GTP hydrolysis, GDP FP detection; inhibition, % at 16.5 µM; 360,000 tested, 0.26% active; AID 651572, 2012;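 active = inhibition above a per-plate limit, mean inhibition of low control wells plus 3 SD, cut at about 25% in these data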;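 note: 0% = DMSO wells with enzyme and 100% = wells lacking Arfgap1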
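Replicates: Single well per compound | Assay system: Truncated rat Arfgap1 GAP domain | Control set: No-Arfgap1 wells (100%) versus DMSO full-reaction wells (0%) | Times: Enzyme reaction 120 min at 25 °C after 20 min preincubation | Reagent: Human ARF1(Δ1-17)-GTP substrate | Measured by: Tracer-displacement fluorescence polarization with EDTA stop, 620/688 nm | Measure: Percent inhibition of Arfgap1-stimulated GTP hydrolysis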
CTSL1 counter = Fasciola hepatica cathepsin L1 inhibitors, primary screen, counter-screen for PFM18AAP inhibitor project, biochemical, QFRET, fluorogenic peptide substrate; recombinant F. hepatica cathepsin L1, Z-Leu-Arg-MCA fluorescence; inhibition, % at 5.96 µM; 300,000 tested, 0.49% active; AID 1906, 2009;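 active = inhibition above the mean of all tested compounds plus 3 SD, set per screening campaign, cut at about 17% in these data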;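 note: 0% = plate median of test compound wells and 100% = 1 µM Z-Phe-Ala-diazomethylketone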
ASAP1 inh = inhibitors of human ASAP1 ArfGAP activity, primary screen, biochemical, fluorescence polarization; 360,000 tested, 0.19% active; Arf-GAP with SH3 domain, ANK repeat and PH domain-containing protein 1 (Homo sapiens), …; ASAP1-stimulated ARF1 GTP hydrolysis, GDP FP detection; AID 624377, 2012; inhibition, % at 16.5 µM; in the data active = inhibition above about 25%;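 note: 0% = vehicle with enzyme and substrate and 100% = no enzyme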
core dimer inh = inhibitors of HCV core protein dimerization, primary screen, biochemical, TR-FRET, high-throughput; TR-FRET GST/Flag-core106 dimerization, 1536-well; inhibition, % at 5 µM; 300,000 tested, 0.33% active; AID 1899, 2009;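 active = inhibition above the mean of all tested compounds plus 3 SD, set per screening campaign, cut at about 45% in these data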
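System – GST-tagged and Flag-tagged HCV core protein residues 1-106 · Repeats – one well for each compound · Technique – TR-FRET 671 and 617 nm emission · Doses – one concentration, 5 µM, in 0.5% DMSO · Times – 4 h, 22.5 °C incubation · Also added – Eu donor and XL665 acceptor anti-tag antibodies · Measure – percent inhibition of core106 dimerization signal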
NPR1 activator = GC-A stimulated cGMP production enhancers – HEK293 GC-A cells, cGMP TR-FRET, EC30 ANP, primary screen | activation, % at 10 µM | 370,000 tested, 0.14% active | 0% at EC30 ANP, 100% saturating ANP | Atrial natriuretic peptide receptor 1 (Homo sapiens), P16066 | AID 1671463, 2021; in the data active = activation above about 40%
Target sequence (P16066 whole entry, looked up): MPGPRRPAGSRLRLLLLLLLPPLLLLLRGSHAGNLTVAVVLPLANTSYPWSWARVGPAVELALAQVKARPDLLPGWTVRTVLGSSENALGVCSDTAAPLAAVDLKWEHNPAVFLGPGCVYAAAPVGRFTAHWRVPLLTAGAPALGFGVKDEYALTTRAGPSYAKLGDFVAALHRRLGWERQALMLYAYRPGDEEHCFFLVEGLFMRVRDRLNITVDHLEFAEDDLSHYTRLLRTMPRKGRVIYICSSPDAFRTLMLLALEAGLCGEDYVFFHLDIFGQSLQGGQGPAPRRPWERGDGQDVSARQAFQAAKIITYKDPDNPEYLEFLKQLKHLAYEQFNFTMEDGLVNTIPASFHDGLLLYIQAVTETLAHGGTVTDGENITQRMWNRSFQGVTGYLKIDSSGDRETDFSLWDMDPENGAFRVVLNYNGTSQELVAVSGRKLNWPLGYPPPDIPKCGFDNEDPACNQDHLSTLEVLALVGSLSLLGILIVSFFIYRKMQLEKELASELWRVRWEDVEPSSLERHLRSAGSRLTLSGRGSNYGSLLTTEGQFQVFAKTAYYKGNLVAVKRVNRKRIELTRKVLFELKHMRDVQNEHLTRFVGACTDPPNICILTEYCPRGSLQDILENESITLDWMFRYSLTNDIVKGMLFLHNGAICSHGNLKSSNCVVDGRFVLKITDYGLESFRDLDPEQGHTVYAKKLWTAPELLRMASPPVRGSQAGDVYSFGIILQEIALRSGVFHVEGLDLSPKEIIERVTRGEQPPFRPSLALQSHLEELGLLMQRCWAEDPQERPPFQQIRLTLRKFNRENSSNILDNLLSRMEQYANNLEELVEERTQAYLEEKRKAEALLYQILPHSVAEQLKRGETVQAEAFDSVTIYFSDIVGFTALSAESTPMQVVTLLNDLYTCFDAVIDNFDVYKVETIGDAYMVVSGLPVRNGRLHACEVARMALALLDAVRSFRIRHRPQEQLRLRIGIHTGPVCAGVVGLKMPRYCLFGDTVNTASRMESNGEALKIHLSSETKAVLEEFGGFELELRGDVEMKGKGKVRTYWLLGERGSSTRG
ASAP1 GAP conf = ASAP1 GAP activity inhibitors, confirmation, biochemical, fluorescence polarization, human, triplicate; shares compounds with ASAP1 inh; ASAP1-stimulated Arf1 GTPase, GDP fluorescence polarization; inhibition, % at 16.5 µM; 620 tested, 37% active;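 active = mean inhibition over triplicates exceeds the hit threshold derived for the earlier primary screening run, cut at about 25% in these data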
ARFGAP1 inh conf = ARFGAP1 inhibitor hit confirmation, biochemical, fluorescence polarization, triplicate; inhibition, % at 16.5 µM; 890 tested, 30% active; shares compounds with ARFGAP1 inhibitor; ARFGAP1-stimulated ARF1 GTP hydrolysis, GDP tracer FP;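 active = average inhibition over triplicates above the hit cutoff set in the earlier primary screen, cut at about 25% in these data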;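 note: 0% = Arfgap1 plus ARF1-GTP with DMSO and 100% = wells lacking Arfgap1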
* hit, by the source's call; . = no result shown; + = active, no number. Only some compounds are listed: those with a hit (about 1.2% of all), similar ones and a draw of the others.

SMILES	GC-B act	ARFGAP1 inhibitor	CTSL1 counter	ASAP1 inh	core dimer inh	NPR1 activator	ASAP1 GAP conf	others
CCN(CC)CCOC(=O)c1ccc(N/C=C(/C#N)c2nc(-c3cc4ccccc4oc3=O)cs2)cc1	3	84*	.	72*	.	1	99*	ARFGAP1 inh conf=134*
CCCCOc1cccc2c(=O)n(CC(=O)Nc3ccc4c(c3)OCCO4)ccc12	0	25*	.	35*	.	-3	34*	ARFGAP1 inh conf=38*
Cc1ccc2c(C)c(C(=O)Nc3c(C)n(C)n(-c4ccccc4)c3=O)oc2c1	8	5	1	-11	1	2	.
O=C1OCCC1Sc1nc2ccccc2s1 (stereo not given)	2	6	-3	2	2	0	.
CC(=O)c1ccc(-c2cnc3c(NC=O)cc(-c4ccc(N5CCN(C)CC5)cc4)cn23)cc1	4	63*	.	81*	.	4	155*	ARFGAP1 inh conf=139*
CCCC1CCC(C2=N/C(=C\c3ccc(OC)c(OC)c3)C(=O)O2)CC1 (stereo not given)	8	-18	3	-1	3	-1	.
Cc1ccc2nc(SCC(=O)N3CCC(Cc4ccccc4)CC3)nc(=O)n2c1	1	59*	7	26*	5	4	41*	ARFGAP1 inh conf=68*
Cn1c(=O)n(CCOc2ccc(Cl)cc2Cl)c2ccccc21	4	30*	-2	40*	-6	11	47*	ARFGAP1 inh conf=44*
Cc1[nH][nH]c(=O)c1C(c1ccc(-c2ccc(Cl)c(C(=O)O)c2)o1)c1c(C)[nH][nH]c1=O	-1	25*	.	42*	.	2	11	ARFGAP1 inh conf=-2
CCCCCC(=O)N1CC2(CC(c3cccc(NC(=O)COc4ccc(Cl)cc4)c3)=NO2)C[C@@H]1C(N)=O (stereo not given in full)	-1	4	4	8	-8	-2	.
O=C(c1cc(C2CC2)on1)N1CCCC(N2CCN(c3ccc(F)cc3)CC2)C1 (stereo not given)	-1	-18	5	-2	2	3	.
Cc1ccc2cc3cc(C(=O)NCc4ccc5c(c4)OCO5)oc3nc2c1	0	68*	.	54*	.	-2	28*	ARFGAP1 inh conf=110*
COc1ccccc1NC(=O)C(C(C)C)N1C(=O)c2ccccc2C1=O (stereo not given)	-8	6	-1	3	4	3	.
O=C1N=C(N2CCOCC2)S/C1=C/c1ccc(-c2ccc(F)cc2)o1	1	30*	3	33*	-8	10	58*	ARFGAP1 inh conf=49*
Fc1ccc(Cn2nnc3ccccc32)cc1	.	.	7	.	1	.	.
O=C1C(N2CCOCC2)=C(n2nnc3ccccc32)C(=O)c2ccccc21	-8	31*	81*	44*	11	-2	10	ARFGAP1 inh conf=3
CCC(/C=C1\Sc2ccc(OC)cc2N1CCO)=C\c1sc2ccc(OC)cc2[n+]1CCO	-1	42*	5	32*	-265	4	35*	ARFGAP1 inh conf=25*
O=C(CSc1ccc(-c2ccc3c(c2)OCO3)nn1)Nc1nccs1	9	46*	-3	132*	4	9	75*	ARFGAP1 inh conf=135*
Nc1nc(SCc2ccc(Cl)cc2Cl)nc2nc3c(cc12)CCCC3	10	47*	-4	31*	16	0	69*	ARFGAP1 inh conf=68*
COc1ccc(OCC(=O)Nc2cc(OC)ccc2N2CCCCC2)cc1	-11	-10	-1	-10	1	-6	.
O=C(Cn1cnc2ccccc2c1=O)Nc1ccc2c(c1)OCCO2	-1	5	-5	10	-1	0	.
COC(=O)Cc1nnn2c1[C@H](C)[C@@H](OC)c1cccc(Cl)c1-2	1	0	.	2	.	1	.
COc1cc(N)c2ncccc2c1Br	-3	15	.	28*	.	5	11
COc1cccc(NC(=O)Cn2nnc(C(=O)Nc3cc(Cl)ccc3OC)c2N)c1	-4	138*	-3	77*	30	-2	109*	ARFGAP1 inh conf=199*
Cc1ccc(NC2=C(N3CCCCC3)C(=O)c3ccccc3C2=O)cc1	3	15	34*	28*	9	0	16
SMILES	GC-B act	ARFGAP1 inhibitor	CTSL1 counter	ASAP1 inh	core dimer inh	NPR1 activator	ASAP1 GAP conf	others
Cc1ccc(NC(=O)Cn2cc(S(=O)(=O)c3ccccc3)c(=O)c3cc(F)ccc32)cc1	2	-1	-1	-14	10	2	.
CC(=O)c1c(C)nc2ccc(Br)cc2c1-c1ccccc1	-9	0	-1	7	-3	-18	.
C/C(=N\NC(=O)c1cccc2ccccc12)c1ccccn1	10	9	.	-6	.	19	.
C=CCn1cnnc1SCC(=O)NCC1COc2ccccc2O1 (stereo not given)	0	3	.	31*	.	2	9
CC1C(C)N(C(=O)CCCl)c2ccccc2N1C(=O)CCCl (stereo not given)	-2	11	.	4	.	5	.
COc1ccc(N2CCN(C(=S)NCc3ccccc3)CC2)cc1	5	38*	-5	37*	-7	6	7	ARFGAP1 inh conf=6
O=C(Nc1ccc2oc(-c3cccnc3)nc2c1)c1ccc2c(c1)OCCO2	3	42*	1	27*	21	-1	38*	ARFGAP1 inh conf=114*
Cc1nn(C)c(Cl)c1/C=N/OC(=O)c1ccc(F)cc1	6	-8	3	6	-7	1	.
Cc1ccc(C(=O)NCc2ccc3c(c2)OCO3)o1	6	5	-2	0	2	4	.
Cc1ccccc1C(=O)NC(C(=O)Nc1nc2c(s1)CCCC2)C(C)C (stereo not given)	-1	2	2	-2	2	-4	.
COc1ccccc1-c1csc(-n2ncc(C#N)c2N)n1	3	39*	-4	41*	30	0	66*	ARFGAP1 inh conf=111*
O=C(N/N=C/c1ccccn1)c1ccc(NC(=O)c2cccc([N+](=O)[O-])c2)cc1	-3	10	-1	-2	13	-4	.
CC1CC(C)CN(S(=O)(=O)c2ccc(C(=O)N(C)Cc3ccccc3)cc2)C1 (stereo not given)	1	-15	.	-4	.	-1	.
COc1ccccc1CNC(=O)C(C)Sc1ccsc1[N+](=O)[O-] (stereo not given)	-10	-17	2	-8	14	-16	.
